Two molecules from ChEMBL document CHEMBL4138113, “Novel propanamides as fatty acid amide hydrolase inhibitors” (Eur J Med Chem, 2017) can be followed below.

Usually IC50 stands for the concentration that inhibits the measured activity by half. The term Ki denotes the dissociation constant of the complex between target and ligand, obtained from inhibition or displacement. A high value points to lower affinity.

Active and inactive are the calls of the source.

Experiment [1] has as its target T1, Prostaglandin G/H synthase 1 (Ovis aries) (UniProt P05979).
T1 sequence (whole entry): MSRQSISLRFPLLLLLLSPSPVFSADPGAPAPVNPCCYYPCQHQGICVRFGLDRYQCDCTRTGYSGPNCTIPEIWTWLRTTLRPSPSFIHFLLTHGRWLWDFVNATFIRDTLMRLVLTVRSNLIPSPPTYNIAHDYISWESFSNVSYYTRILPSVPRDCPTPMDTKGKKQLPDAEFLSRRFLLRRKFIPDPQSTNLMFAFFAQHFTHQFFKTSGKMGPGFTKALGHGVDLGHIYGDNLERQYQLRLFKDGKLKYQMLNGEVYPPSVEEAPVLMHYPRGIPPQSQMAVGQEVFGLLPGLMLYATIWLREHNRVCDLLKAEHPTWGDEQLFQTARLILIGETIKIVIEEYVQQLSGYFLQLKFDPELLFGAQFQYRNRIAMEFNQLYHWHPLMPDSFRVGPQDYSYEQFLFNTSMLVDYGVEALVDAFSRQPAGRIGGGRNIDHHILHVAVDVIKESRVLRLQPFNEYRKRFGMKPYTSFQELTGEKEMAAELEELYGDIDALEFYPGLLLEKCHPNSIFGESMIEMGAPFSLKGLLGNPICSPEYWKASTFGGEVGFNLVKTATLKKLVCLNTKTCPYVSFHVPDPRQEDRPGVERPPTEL
The experiment in a line: Inhibition of ovine COX1 using arachidonic acid as substrate after 5 mins. A digest of the protocol:
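Oxygen-electrode assay at room temperature in 0.1 M Tris-HCl, pH 7.4, with 1 µM haematin, 2 mM phenol, 5 mM EDTA and 10 µM (final) arachidonic acid or 2-AG. Compound in EtOH was added and a 5 min baseline recorded. The reaction was started with ovine COX-1 or human recombinant COX-2 (200 U), and oxygen consumption was read in 10 s blocks. Means ± SEM, n = 3-4.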

For experiment [2], the target named is T2, Fatty-acid amide hydrolase 1 (Homo sapiens, UniProt O00519).
T2 sequence (O00519 whole entry): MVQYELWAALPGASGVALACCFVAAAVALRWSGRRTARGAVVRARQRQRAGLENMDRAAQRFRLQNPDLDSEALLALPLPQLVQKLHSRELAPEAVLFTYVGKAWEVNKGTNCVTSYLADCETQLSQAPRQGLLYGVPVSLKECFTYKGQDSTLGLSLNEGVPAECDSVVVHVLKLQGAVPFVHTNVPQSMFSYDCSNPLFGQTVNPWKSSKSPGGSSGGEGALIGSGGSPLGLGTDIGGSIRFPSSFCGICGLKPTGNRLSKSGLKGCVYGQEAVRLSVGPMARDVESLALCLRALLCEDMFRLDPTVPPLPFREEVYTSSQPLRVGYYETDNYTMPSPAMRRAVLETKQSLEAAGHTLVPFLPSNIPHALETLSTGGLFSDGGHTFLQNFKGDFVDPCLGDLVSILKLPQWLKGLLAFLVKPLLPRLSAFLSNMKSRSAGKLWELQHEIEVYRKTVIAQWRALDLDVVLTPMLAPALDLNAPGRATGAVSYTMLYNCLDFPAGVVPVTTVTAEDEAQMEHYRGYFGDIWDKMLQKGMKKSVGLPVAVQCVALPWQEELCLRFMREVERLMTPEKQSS
The experiment in a line: Inhibition of FAAH (unknown origin) expressed in human HeLa cells using [3H]AEA as substrate after 2 hrs by liquid scintillation counting analysis. In kind it is cell-based.

The target of experiment [3] is T3, Fatty-acid amide hydrolase 1 (Rattus norvegicus, UniProt P97612).
T3 sequence (P97612 whole entry): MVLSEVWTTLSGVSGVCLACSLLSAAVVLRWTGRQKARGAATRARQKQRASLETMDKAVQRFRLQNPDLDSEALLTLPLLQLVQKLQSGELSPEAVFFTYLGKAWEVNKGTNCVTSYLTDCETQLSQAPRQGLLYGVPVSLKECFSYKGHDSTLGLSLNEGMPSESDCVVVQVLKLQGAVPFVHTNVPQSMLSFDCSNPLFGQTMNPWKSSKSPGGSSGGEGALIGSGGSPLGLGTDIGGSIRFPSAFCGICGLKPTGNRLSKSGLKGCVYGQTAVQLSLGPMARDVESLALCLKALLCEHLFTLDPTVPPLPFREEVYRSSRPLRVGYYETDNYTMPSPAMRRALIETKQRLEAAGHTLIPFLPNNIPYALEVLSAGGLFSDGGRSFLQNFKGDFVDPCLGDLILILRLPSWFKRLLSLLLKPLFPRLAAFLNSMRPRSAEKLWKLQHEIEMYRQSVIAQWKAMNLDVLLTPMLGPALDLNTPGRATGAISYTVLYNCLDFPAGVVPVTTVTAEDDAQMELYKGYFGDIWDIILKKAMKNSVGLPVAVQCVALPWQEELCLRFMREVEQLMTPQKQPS
The experiment in a line: Competitive inhibition of rat brain FAAH using [3H]AEA as substrate after 10 mins by Dixon plot analysis. A digest of the protocol:
(§1)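 Kinetic study in rat brain homogenate (1 µg protein per assay). [3H]AEA hydrolysis ran for 10 min at 37 °C in Tris-EDTA buffer, pH 7.4, with the AEA:fatty acid-free BSA ratio held at 1:~4.5 across substrate levels. Radioactivity was measured by charcoal separation and scintillation counting. Data were fitted to competitive, mixed-type and non-competitive models, and the best model was chosen by Akaike's criterion.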

Experiment [4] has as its target T4, Fatty-acid amide hydrolase 1 (Rattus norvegicus) (UniProt P97612).
T4 sequence (whole entry): T3 sequence (P97612 whole entry)
The experiment in a line: Inhibition of rat brain FAAH using [3H]AEA as substrate after 10 mins in presence of N-(3-Chloropyridin-2-yl)-2-(4-((2-(trifluoromethyl)pyridin-4-yl)amino)phenyl)propanamide by liquid scintillation counting analysis. A digest of the protocol: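 Rat (Wistar or Sprague-Dawley) brain homogenate without cerebella, washed and pre-incubated 15 min at 37 °C to clear endogenous substrate. Compound (in ethanol or DMSO) was mixed with 1 µg protein on ice in 10 mM Tris-HCl, 1 mM EDTA, pH 7.4. Reaction used 0.5 µM [3H]AEA with fatty acid-free BSA for 10 min at 37 °C. It was stopped with charcoal/HCl, and supernatant tritium was counted. ≥5 half-log concentrations, ≥3 experiments; maximum inhibition = 100 − fitted bottom.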

The target in experiment [5] is Fatty-acid amide hydrolase 1 (Homo sapiens, UniProt O00519, T488A). The experiment in a line: Inhibition of FAAH T488A mutant (unknown origin) expressed in human HeLa cells using [3H]AEA as substrate after 2 hrs by liquid scintillation counting analysis. The experiment is classed as cell-based.
The target in experiment [6] is T4, Fatty-acid amide hydrolase 1 (Rattus norvegicus). The experiment in a line: Reversible inhibition of rat brain FAAH at 0.2 to 2 uM using [3H]AEA as substrate preincubated for 60 mins followed by substrate addition by liquid scintillation counting analysis. A digest of the protocol: (§2)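 Rat brain homogenate at 20-fold normal strength was preincubated with vehicle or compound for 60 min, then diluted 20-fold and assayed with [3H]AEA for 10 min at 37 °C. In parallel, compound was added to vehicle-preincubated aliquots at the post-dilution free concentrations and at the undiluted final concentrations. Tritium was counted after charcoal separation.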

The target in experiment [7] is T3, Fatty-acid amide hydrolase 1. The experiment in a line: Noncompetitive inhibition of rat brain FAAH using [3H]AEA as substrate after 10 mins by Dixon plot analysis. A digest of the protocol: as §1
Experiment [8] has as its target T4, Fatty-acid amide hydrolase 1 (Rattus norvegicus). The experiment in a line: Reversible inhibition of rat brain FAAH at 0.03 to 1 uM using [3H]AEA as substrate preincubated for 60 mins followed by 20 fold compound dilution and subsequent substrate addition by liquid scintillation counting analysis. Put shortly: as §2

Fatty-acid amide hydrolase 1 (Homo sapiens, UniProt O00519, T488A), sequence (O00519 whole entry T488A): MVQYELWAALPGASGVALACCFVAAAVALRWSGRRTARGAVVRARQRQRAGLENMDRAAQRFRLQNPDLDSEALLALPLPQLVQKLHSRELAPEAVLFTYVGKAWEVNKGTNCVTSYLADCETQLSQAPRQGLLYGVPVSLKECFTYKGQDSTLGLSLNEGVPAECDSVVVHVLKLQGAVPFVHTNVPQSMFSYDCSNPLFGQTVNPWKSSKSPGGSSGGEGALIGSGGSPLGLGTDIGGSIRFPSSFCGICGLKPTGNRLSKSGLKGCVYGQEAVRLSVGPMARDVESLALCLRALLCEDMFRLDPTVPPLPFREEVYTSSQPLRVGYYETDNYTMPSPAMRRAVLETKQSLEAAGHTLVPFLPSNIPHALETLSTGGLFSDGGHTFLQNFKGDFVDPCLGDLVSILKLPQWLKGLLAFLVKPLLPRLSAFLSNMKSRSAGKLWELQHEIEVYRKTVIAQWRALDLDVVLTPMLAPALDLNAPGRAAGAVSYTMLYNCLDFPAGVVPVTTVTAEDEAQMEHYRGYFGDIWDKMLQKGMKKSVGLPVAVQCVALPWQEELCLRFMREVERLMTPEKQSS

Turning to `Cc1cccnc1NC(=O)C(C)c1ccc(Nc2ccnc(C(F)(F)F)c2)cc1` (stereo not drawn), the inhibition entry in experiment [1] was “inactive”. The IC50 in experiment [2] lay within 2.2 to 6.5 µM; in experiment [5], 1.9 to 9.4 µM. In experiment [3], this molecule had a Ki of 0.39 µM. In addition, the inhibition result in experiment [4] and in experiment [6] was “Active” in each case.

`CC(C(=O)Nc1ncccc1Cl)c1ccc(Nc2ccnc(C(F)(F)F)c2)cc1` (stereo not drawn) came in with a Ki in experiment [7] of 0.11 µM. For the same molecule, the inhibition result in experiment [8] was “Active”.
